This is an account of results in ChEMBL document CHEMBL1124824, “Synthesis and biological activity of atrial natriuretic factor analogues: effect of modifications to the disulfide bridge” (J Med Chem, 1990).

Assay [1] deals with T1, Atrial natriuretic peptide receptor 2 (Bos taurus, UniProt P46197).
T1 sequence (P46197 whole entry): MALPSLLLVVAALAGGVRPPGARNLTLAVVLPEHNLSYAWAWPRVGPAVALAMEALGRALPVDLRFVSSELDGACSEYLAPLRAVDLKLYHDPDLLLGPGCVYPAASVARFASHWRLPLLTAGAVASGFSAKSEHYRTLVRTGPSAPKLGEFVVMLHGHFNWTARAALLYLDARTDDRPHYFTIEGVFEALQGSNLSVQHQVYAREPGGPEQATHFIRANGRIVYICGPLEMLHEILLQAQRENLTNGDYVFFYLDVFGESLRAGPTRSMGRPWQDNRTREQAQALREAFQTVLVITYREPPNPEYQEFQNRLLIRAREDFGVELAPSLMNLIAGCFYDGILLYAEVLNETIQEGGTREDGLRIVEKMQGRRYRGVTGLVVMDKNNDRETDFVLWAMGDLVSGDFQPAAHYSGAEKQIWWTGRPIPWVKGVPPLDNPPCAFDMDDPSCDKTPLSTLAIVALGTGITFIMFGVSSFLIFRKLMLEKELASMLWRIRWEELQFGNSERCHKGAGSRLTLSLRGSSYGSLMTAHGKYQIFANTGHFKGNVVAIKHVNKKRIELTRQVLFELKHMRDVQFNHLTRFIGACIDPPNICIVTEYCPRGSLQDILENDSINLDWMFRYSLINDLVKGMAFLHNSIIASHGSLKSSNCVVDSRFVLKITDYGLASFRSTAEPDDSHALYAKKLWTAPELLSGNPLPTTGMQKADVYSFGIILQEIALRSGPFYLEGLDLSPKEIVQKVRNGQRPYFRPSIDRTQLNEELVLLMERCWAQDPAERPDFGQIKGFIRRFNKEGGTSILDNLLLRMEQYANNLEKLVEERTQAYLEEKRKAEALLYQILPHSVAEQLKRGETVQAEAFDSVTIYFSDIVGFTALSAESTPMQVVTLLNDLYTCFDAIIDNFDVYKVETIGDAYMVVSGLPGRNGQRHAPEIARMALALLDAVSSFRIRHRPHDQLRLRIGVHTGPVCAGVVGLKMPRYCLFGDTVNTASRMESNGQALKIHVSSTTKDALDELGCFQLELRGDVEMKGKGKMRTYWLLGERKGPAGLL
Description: Binding affinity was determined based on the displacement of [125]r-ANF (99-126) from binding sites on bovine adrenal zona glomerulosa cell membranes (Atrionatriuretic peptide receptor B).

The species entered for assay [2] is Oryctolagus cuniculus. The assay can be described thus: Compound was tested for the inhibition of the stimulated contractions of the superfused rabbit thoracic aortic rings. Type of assay: functional, Aorta. An outline of the steps: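 Rabbit thoracic aorta rings (4 mm) were held isometrically at 10-g resting tension, superfused and precontracted with phenylephrine. Test peptide was added to the superfusate above the tissue in successively higher doses after each recovery. Doses were based on peptide content. EC50 came from the dose-response curve, mean of three determinations ± SEM.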

The species named for assay [3] is Rattus norvegicus. The assay can be described thus: Compound was tested for the K+ excretion for treated over control animals. Type of assay: functional. In outline: (§1)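 Male Sprague-Dawley rats (300-325 g) under halothane/lidocaine had femoral artery, femoral vein and bladder cannulated. After at least 1 h of recovery in restraint, they received Ringer's (1.2 mL/h), with 10-min urine collections over a 30-min control period. Infusion of 0.5 μg/kg per min for 30 min and a 30-min Ringer's recovery followed. Na+, K+ and Cl- were measured with an electrolyte analyzer, reported as treated minus control μmol/sample. Volume ratio is treated/control over three consecutive 10-min samples, six animals.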

For assay [4], the species on record is Rattus norvegicus. Description: Compound was tested for the Na+ excretion for treated over control animals. Format: functional. In outline:
as §1

Assay [5] is filed under the species Rattus norvegicus. Description: Compound was tested for antihypertensive activity in 5/6 nephrectomized rats. Type of assay: functional. An outline of the steps:
(§2)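 Rats were anesthetized with halothane after skin infiltration with 2% lidocaine, and the femoral artery and vein were cannulated. After recovery, arterial pressure was recorded. A saline control period was followed by i.v. infusion in 30-min steps at 0.1, 0.2, 0.5 and 1.0 μg/kg per min (70 μL/kg per min). Hydralazine (100 μg/kg per min) was given for standardization. ED50 is in nmol/kg per min, from six animals.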

For assay [6], the species on record is Rattus norvegicus. The assay can be described thus: Compound was tested for antihypertensive activity in DOCA nephrectomized rats. Format: functional. In outline: as §2
Assay [7] addresses T2, Atrial natriuretic peptide receptor 3 (Mus musculus, UniProt P70180).
T2 sequence (P70180 whole entry): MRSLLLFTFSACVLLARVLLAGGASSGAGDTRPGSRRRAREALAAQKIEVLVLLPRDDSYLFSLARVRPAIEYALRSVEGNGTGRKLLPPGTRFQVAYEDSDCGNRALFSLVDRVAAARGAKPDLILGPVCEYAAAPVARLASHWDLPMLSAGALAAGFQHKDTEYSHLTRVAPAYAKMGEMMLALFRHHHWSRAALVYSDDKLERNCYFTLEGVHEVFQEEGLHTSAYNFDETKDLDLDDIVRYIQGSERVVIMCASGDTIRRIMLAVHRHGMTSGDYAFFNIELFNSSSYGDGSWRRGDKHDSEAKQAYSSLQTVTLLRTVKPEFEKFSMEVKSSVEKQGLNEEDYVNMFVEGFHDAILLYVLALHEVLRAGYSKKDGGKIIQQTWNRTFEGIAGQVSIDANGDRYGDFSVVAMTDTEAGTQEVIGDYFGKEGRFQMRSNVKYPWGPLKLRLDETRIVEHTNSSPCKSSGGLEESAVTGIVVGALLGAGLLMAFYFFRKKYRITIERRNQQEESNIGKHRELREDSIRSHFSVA
Description: Binding affinity was determined based on the displacement of [125]r-ANF (99-126) from binding sites on mouse fibroblasts (NIH 3T3) cells (Atrionatriuretic peptide receptor C).

Starred links: 1 amine or outer side, 2 acyl side, 3 side chain; linkers in the order of their positions; H or OH if unused. Positions of bridges follow the written chain, without caps; N, C: chain ends. Non-standard residues stand in square brackets, D forms with d. Residues, ends and D or L forms follow the SMILES beside them. βAsp = O=C(O)[C@H](CC(=O)[*:2])N[*:1]; Asu = N[C@@H](CCCCCC(=O)O)C(=O)O; Pen = CC(C)(S)[C@H](N)C(=O)O; hCys = N[C@@H](CCS)C(=O)O; X2 = O=C(CCC[*:2])[*:1]; X1 = O=C(CC[*:2])[*:1]; CO = O=C([*:1])[*:2] Some results are limits rather than exact numbers.

`CC[C@H](C)[C@H](NC(=O)[C@H](CCCN=C(N)N)NC(=O)[C@H](CC(=O)O)NC(=O)[C@@H](NC(=O)[C@H](CCCN=C(N)N)NC(=O)CNC(=O)CNC(=O)[C@H](Cc1ccccc1)NC(=O)N[C@@H](CC(=O)OC)C(=O)O)[C@@H](C)CC)C(=O)NCC(=O)N[C@@H](C)C(=O)N[C@@H](CCC(N)=O)C(=O)N[C@@H](CO)C(=O)NCC(=O)N[C@@H](CC(C)C)C(=O)NCC(=O)N[C@@H](CS)C(=O)N[C@@H](CC(N)=O)C(=O)N[C@@H](CO)C(=O)N[C@@H](Cc1ccccc1)C(=O)N[C@@H](CCCN=C(N)N)C(=O)N[C@@H](Cc1ccc(O)cc1)C(=O)O` ({OMe-βAsp-CO}-FGGRIDRIGAQSGLGCNSFRY-OH) came in with an IC50 in assay [1] of 8.67 nM. This compound also showed an EC50 in assay [2] of 1.4e-10 M 50ul-1. Moreover, the Electrolyte excretion in assay [3] is 23.5 uM sample-1; in assay [4], 38.1 uM sample-1. Also, the values for the ED50 in assay [5] and in assay [6] were more than 2 nM/min/kg and more than 4 nM/min/kg, respectively.
As to `CC[C@H](C)[C@@H]1NC(=O)[C@H](CCCN=C(N)N)NC(=O)[C@H](CC(=O)O)NC(=O)[C@H]([C@@H](C)CC)NC(=O)[C@H](CCCN=C(N)N)NC(=O)CNC(=O)CNC(=O)[C@H](Cc2ccccc2)NC(=O)CCCSC[C@@H](C(=O)N[C@@H](CC(N)=O)C(=O)N[C@@H](CO)C(=O)N[C@@H](Cc2ccccc2)C(=O)N[C@@H](CCCN=C(N)N)C(=O)N[C@@H](Cc2ccc(O)cc2)C(=O)O)NC(=O)CNC(=O)[C@H](CC(C)C)NC(=O)CNC(=O)[C@H](CO)NC(=O)[C@H](CCC(N)=O)NC(=O)[C@H](C)NC(=O)CNC1=O` (FGGRIDRIGAQSGLGCNSFRY-OH; linker N-16 via X2), the IC50 in assay [1] was 6.17 nM; in assay [7], 0.56 nM. In assay [2], the EC50 is on record as 2.6e-10 M 50ul-1.
Take `CC[C@H](C)[C@@H]1NC(=O)[C@H](CCCN=C(N)N)NC(=O)[C@H](CC(=O)O)NC(=O)[C@H]([C@@H](C)CC)NC(=O)[C@H](CCCN=C(N)N)NC(=O)CNC(=O)CNC(=O)[C@H](Cc2ccccc2)NC(=O)CCCCC[C@@H](C(=O)N[C@@H](CC(N)=O)C(=O)N[C@@H](CO)C(=O)N[C@@H](Cc2ccccc2)C(=O)N[C@@H](CCCN=C(N)N)C(=O)N[C@@H](Cc2ccc(O)cc2)C(=O)O)NC(=O)CNC(=O)[C@H](CC(C)C)NC(=O)CNC(=O)[C@H](CO)NC(=O)[C@H](CCC(N)=O)NC(=O)[C@H](C)NC(=O)CNC1=O` (FGGRIDRIGAQSGLG[Asu]NSFRY-OH; lactam N-16): the 50% inhibitory concentration (IC50) in assay [1] came to 28.8 nM; in assay [7], 0.78 nM. The same compound displayed an EC50 in assay [2] of 4.8e-10 M 50ul-1.
As for `CC[C@H](C)[C@@H]1NC(=O)[C@H](CCCN=C(N)N)NC(=O)[C@H](CC(=O)O)NC(=O)[C@H]([C@@H](C)CC)NC(=O)[C@H](CCCN=C(N)N)NC(=O)CNC(=O)CNC(=O)[C@H](Cc2ccccc2)NC(=O)[C@@H](NC(=O)[C@H](CO)NC(=O)[C@@H](N)CO)CSSC[C@@H](C(=O)N[C@@H](CC(N)=O)C(=O)N[C@@H](CO)C(=O)N[C@@H](Cc2ccccc2)C(=O)N[C@@H](CCCN=C(N)N)C(=O)N[C@@H](Cc2ccc(O)cc2)C(=O)O)NC(=O)CNC(=O)[C@H](CC(C)C)NC(=O)CNC(=O)[C@H](CO)NC(=O)[C@H](CCC(N)=O)NC(=O)[C@H](C)NC(=O)CNC1=O` (H-SSCFGGRIDRIGAQSGLGCNSFRY-OH; disulfide 3-19) [listing 1 of 2 here], the IC50 was 1.37 nM in assay [1] and 0.35 nM in assay [7].
In the case of `CC[C@H](C)[C@@H]1NC(=O)[C@H](CCCN=C(N)N)NC(=O)[C@H](CC(=O)O)NC(=O)[C@H]([C@@H](C)CC)NC(=O)[C@H](CCCN=C(N)N)NC(=O)CNC(=O)CNC(=O)[C@H](Cc2ccccc2)NC(=O)CCSCC[C@@H](C(=O)N[C@@H](CC(N)=O)C(=O)N[C@@H](CO)C(=O)N[C@@H](Cc2ccccc2)C(=O)N[C@@H](CCCN=C(N)N)C(=O)N[C@@H](Cc2ccc(O)cc2)C(=O)O)NC(=O)CNC(=O)[C@H](CC(C)C)NC(=O)CNC(=O)[C@H](CO)NC(=O)[C@H](CCC(N)=O)NC(=O)[C@H](C)NC(=O)CNC1=O` (FGGRIDRIGAQSGLG[hCys]NSFRY-OH; linker N-16 via X1), the values for the IC50 in assay [1] and in assay [7] were 7.8 nM and 0.21 nM, respectively. In addition, the EC50 in assay [2] was 3.5e-10 M 50ul-1.
The corresponding values for `CC[C@H](C)[C@@H]1NC(=O)[C@H](CCCN=C(N)N)NC(=O)[C@H](CC(=O)O)NC(=O)[C@H]([C@@H](C)CC)NC(=O)[C@H](CCCN=C(N)N)NC(=O)CNC(=O)CNC(=O)[C@H](Cc2ccccc2)NC(=O)CCC=CC[C@@H](C(=O)N[C@@H](CC(N)=O)C(=O)N[C@@H](CO)C(=O)N[C@@H](Cc2ccccc2)C(=O)N[C@@H](CCCN=C(N)N)C(=O)N[C@@H](Cc2ccc(O)cc2)C(=O)O)NC(=O)CNC(=O)[C@H](CC(C)C)NC(=O)CNC(=O)[C@H](CO)NC(=O)[C@H](CCC(N)=O)NC(=O)[C@H](C)NC(=O)CNC1=O` are 51 nM, 0.63 nM and 5.5e-10 M 50ul-1.
Consider `CC[C@H](C)[C@@H]1NC(=O)[C@H](CCCN=C(N)N)NC(=O)[C@H](CC(=O)O)NC(=O)[C@H]([C@@H](C)CC)NC(=O)[C@H](CCCN=C(N)N)NC(=O)CNC(=O)CNC(=O)[C@H](Cc2ccccc2)NC(=O)[C@@H](NC(=O)[C@H](CO)NC(=O)[C@@H](N)CO)CSSC[C@@H](C(=O)N[C@@H](CC(N)=O)C(=O)N[C@@H](CO)C(=O)N[C@@H](Cc2ccccc2)C(=O)N[C@@H](CCCN=C(N)N)C(=O)N[C@@H](Cc2ccc(O)cc2)C(=O)O)NC(=O)CNC(=O)[C@H](CC(C)C)NC(=O)CNC(=O)[C@H](CO)NC(=O)[C@H](CCC(N)=O)NC(=O)[C@H](C)NC(=O)CNC1=O` (H-SSCFGGRIDRIGAQSGLGCNSFRY-OH; disulfide 3-19) [listing 2 of 2 here], for which the EC50 in assay [2] came out at 8.9e-11 M 50ul-1.
In the case of `CC[C@H](C)[C@@H]1NC(=O)[C@H](CCCN=C(N)N)NC(=O)[C@H](CC(=O)O)NC(=O)[C@H]([C@@H](C)CC)NC(=O)[C@H](CCCN=C(N)N)NC(=O)CNC(=O)CNC(=O)[C@H](Cc2ccccc2)NC(=O)CCCSC(C)(C)[C@@H](C(=O)N[C@@H](CC(N)=O)C(=O)N[C@@H](CO)C(=O)N[C@@H](Cc2ccccc2)C(=O)N[C@@H](CCCN=C(N)N)C(=O)N[C@@H](Cc2ccc(O)cc2)C(=O)O)NC(=O)CNC(=O)[C@H](CC(C)C)NC(=O)CNC(=O)[C@H](CO)NC(=O)[C@H](CCC(N)=O)NC(=O)[C@H](C)NC(=O)CNC1=O` (FGGRIDRIGAQSGLG[Pen]NSFRY-OH; linker N-16 via X2), the IC50 in assay [1] is 7.8 nM; in assay [7] it was 0.35 nM. Further, the EC50 in assay [2] turned out to be 6.8e-10 M 50ul-1.
